Data: ChEMBL document CHEMBL1926621, “New potent 5-HT(2A) receptor ligands containing an N'-cyanopicolinamidine nucleus: Synthesis and in vitro pharmacological evaluation” (Eur J Med Chem, 2012)

Experiments:
[1] = target: T1, Adrenergic receptor alpha-1 (Rattus norvegicus, UniProt P15823+P23944+P43140); test: Displacement of [3H]prazosin from rat brain cortex adrenergic alpha1 receptor after 30 mins by liquid scintillation counting
T1 sequence (P15823 whole entry): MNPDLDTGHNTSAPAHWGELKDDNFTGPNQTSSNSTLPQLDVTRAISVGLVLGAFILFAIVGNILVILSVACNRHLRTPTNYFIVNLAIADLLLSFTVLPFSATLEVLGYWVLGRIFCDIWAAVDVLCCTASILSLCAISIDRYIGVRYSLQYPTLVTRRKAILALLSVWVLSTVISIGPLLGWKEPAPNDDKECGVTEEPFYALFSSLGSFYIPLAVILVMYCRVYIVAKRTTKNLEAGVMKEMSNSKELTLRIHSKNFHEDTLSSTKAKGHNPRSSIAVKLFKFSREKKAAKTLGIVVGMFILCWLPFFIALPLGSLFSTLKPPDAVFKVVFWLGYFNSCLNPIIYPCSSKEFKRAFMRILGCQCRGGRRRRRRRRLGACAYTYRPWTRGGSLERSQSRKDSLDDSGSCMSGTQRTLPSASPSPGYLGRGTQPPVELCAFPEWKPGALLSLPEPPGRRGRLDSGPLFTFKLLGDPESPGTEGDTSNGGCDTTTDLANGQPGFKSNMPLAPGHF
T1 sequence (P23944 whole entry): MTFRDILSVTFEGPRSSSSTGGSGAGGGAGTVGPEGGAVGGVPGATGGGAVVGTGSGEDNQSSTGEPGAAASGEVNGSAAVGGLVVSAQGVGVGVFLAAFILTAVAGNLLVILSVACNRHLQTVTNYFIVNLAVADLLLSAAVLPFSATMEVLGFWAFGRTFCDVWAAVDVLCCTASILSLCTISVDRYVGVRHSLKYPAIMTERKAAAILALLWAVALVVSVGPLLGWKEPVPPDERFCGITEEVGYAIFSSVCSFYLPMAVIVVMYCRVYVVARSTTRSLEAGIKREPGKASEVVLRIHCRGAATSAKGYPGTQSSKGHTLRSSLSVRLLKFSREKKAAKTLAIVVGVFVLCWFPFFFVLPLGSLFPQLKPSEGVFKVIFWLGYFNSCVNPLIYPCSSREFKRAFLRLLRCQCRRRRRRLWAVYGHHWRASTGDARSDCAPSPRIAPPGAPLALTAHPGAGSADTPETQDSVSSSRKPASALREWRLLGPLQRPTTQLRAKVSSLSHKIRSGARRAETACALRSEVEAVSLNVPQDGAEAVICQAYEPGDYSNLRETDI
T1 sequence (P43140 whole entry): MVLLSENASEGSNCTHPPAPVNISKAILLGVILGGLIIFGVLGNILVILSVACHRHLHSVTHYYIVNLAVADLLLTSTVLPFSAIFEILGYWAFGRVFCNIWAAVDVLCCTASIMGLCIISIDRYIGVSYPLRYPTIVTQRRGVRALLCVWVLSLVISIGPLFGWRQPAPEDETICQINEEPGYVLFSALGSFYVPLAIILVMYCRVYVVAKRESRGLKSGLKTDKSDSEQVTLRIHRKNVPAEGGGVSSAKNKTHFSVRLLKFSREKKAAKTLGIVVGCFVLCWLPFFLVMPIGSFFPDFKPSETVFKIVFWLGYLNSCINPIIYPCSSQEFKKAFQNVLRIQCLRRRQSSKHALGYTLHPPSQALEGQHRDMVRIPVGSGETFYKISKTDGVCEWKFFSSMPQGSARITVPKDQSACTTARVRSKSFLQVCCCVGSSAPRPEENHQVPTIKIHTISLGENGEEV
Method in brief: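 Brain cortex homogenized in 50 mM Tris-HCl pH 7.2, spun twice at 50,000 g, resuspended in Tris-HCl pH 7.4. 0.4 nM [3H]prazosin final, 10 mg fresh tissue, 30 min at 25 °C. Nonspecific binding with phentolamine. GF/B filtration. Ki by Cheng-Prusoff from six-point triplicate curves.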

[2] = target: 5-hydroxytryptamine receptor 2A (Rattus norvegicus) (UniProt P14842); test: Displacement of [3H]ketanserin from Sprague-Dawley rat brain cortex serotonin 5-HT2A receptor at 0.001 uM after 15 mins by liquid scintillation counting
Sequence of 5-hydroxytryptamine receptor 2A (Rattus norvegicus) (P14842 whole entry): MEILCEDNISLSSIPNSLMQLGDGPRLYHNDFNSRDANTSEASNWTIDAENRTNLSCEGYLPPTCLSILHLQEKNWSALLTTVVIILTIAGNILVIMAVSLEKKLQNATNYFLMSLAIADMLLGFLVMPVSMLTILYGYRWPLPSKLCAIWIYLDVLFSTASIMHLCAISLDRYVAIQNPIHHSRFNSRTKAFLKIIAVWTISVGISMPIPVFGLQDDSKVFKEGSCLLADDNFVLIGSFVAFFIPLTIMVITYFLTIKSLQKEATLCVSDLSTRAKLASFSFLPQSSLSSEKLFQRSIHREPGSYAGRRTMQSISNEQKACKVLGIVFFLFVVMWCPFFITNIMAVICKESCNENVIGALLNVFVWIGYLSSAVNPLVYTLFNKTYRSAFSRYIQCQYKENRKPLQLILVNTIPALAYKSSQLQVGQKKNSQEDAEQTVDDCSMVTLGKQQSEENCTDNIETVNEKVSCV

[3] = target: 5-hydroxytryptamine receptor 2A (Rattus norvegicus) (UniProt P14842); test: Displacement of [3H]ketanserin from Sprague-Dawley rat brain cortex serotonin 5-HT2A receptor at 0.00001 uM after 15 mins by liquid scintillation counting
[4] = target: 5-hydroxytryptamine receptor 2A (Rattus norvegicus) (UniProt P14842); test: Displacement of [3H]ketanserin from Sprague-Dawley rat brain cortex serotonin 5-HT2A receptor at 0.0000001 uM after 15 mins by liquid scintillation counting

Ki [1] [nM]	inhibition [2] [%]	inhibition [3] [%]	inhibition [4] [%]	SMILES
130				N#C/N=C(\NCCCN1CCN(c2ccccn2)CC1)c1ccccn1
> 10000	70.4	44.3	24.2	N#C/N=C(\NCCCN1CCN(c2ncccn2)CC1)c1ccccn1
770	85.9	62.8	34.9	N#C/N=C(\NCCCN1CCN(c2cccc(C(F)(F)F)c2)CC1)c1ccccn1
152				CCOc1ccccc1N1CCN(CCCN/C(=N\C#N)c2ccccn2)CC1
105	95.1	65.9	21.9	COc1ccccc1N1CCN(CCCN/C(=N\C#N)c2ccccn2)CC1
729				Cc1cccc(N2CCN(CCCN/C(=N\C#N)c3ccccn3)CC2)c1C
